Results taken from ChEMBL document CHEMBL1121825, “A potent, new, sedative--hypnotic agent: 5,7-dihydro-5,5,7,7-tetramethyl-3-(3-nitrophenyl)furo[3,4-e]-as-triazine 4-oxide” (J Med Chem, 1981).

How the values were obtained:
Mus musculus [1] = test: Ability to reinduce anesthesia in mice as a measure of in vivo sedative-hypnotic activity; type: functional
Outline: (§1)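 Male Royal Hart mice (20–25 g) were anesthetized with hexobarbital 70.0 mg/kg iv. While they were regaining the righting reflex, compound was given ip. Reinduction was scored as loss of righting reflex for 10 min. ED50 (mg/kg) is the dose reinducing anesthesia in 50% of mice, estimated by probit analysis (Miller–Tainter).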

Mus musculus [2] = test: Tested for ability to reinduce anesthesia in mice when administered intraperitoneally as a measure of in vivo sedative-hypnotic activity; D represents Toxic; type: functional, organism-based; outline: as §1
Mus musculus [3] = test: Compound was tested for mortality in mice when administered intraperitoneally; type: functional; conditions: ip
Outline: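 Male Royal Hart mice (20–25 g), groups of five, dosed ip 1 h before SaH 41-178 (50.0 mg/kg ip) to evoke seizures. ED50 is the dose preventing death in 50% of animals, estimated by probit analysis. At least 20 animals per drug.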

Mus musculus [4] = test: Compound was tested for mortality in mice when administered perorally; type: functional; conditions: po
Outline: (§2)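 Groups of five male Royal Hart mice (20–25 g) received test drug ip or orally 1 h before seizure induction with SaH 41-178 (50.0 mg/kg ip). ED50 is the dose preventing tonic convulsions or death in 50% of animals, by probit analysis.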

Mus musculus [5] = test: Ataxia effect in mice was tested when the compound was administered perorally; type: functional; conditions: po
Outline: (§3)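 Male Royal Hart mice (20–25 g) were dosed orally and scored in a modified Irwin behavioural observation screen. ED50 values (mg/kg) were estimated by probit analysis after Miller and Tainter, with at least 20 animals per drug. Values were reported as ED50 ± SE, or as the evaluation at the highest nontoxic dose used.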

Mus musculus [6] = test: Ataxia effect in mice was tested when the compound was administered intraperitoneally; type: functional; conditions: ip
Outline: (§4)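 Modified Irwin observational screen in male Royal Hart mice (20–25 g). ED50 (mg/kg) by probit analysis; at least 20 animals per drug.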

Mus musculus [7] = test: Compound was tested for reinduction of anesthesia in mice when administered intraperitoneally; type: functional; conditions: ip
Outline: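 Male Royal Hart mice (20–25 g) anaesthetised with hexobarbital (70.0 mg/kg iv) were given drug ip as they regained the righting reflex (modified Winter method). ED50 is the dose producing loss of righting reflex for 10 min in 50% of mice, by probit analysis.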

Mus musculus [8] = test: Compound was tested for rotarod motor coordination in mice when administered intraperitoneally; type: functional; conditions: ip
Outline: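 Male Royal Hart mice (20–25 g), groups of five, were trained to ride a corrugated-paper-covered rod turning at 15 rpm for 60–90 s. They were retested 30 and 60 min after ip drug or saline. Percent change in rotarod time was taken against controls. ED50 is the dose cutting rotarod time by 50%, estimated by probit analysis. At least 20 animals per drug.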

Mus musculus [9] = test: Compound was tested for rotarod motor coordination in mice when administered perorally; type: functional; conditions: po
Outline: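 Modified Dunham–Miya rotarod test. Groups of five male Royal Hart mice (20–25 g) were trained on a 15 rpm corrugated rod for 60–90 s, then retested 30 and 60 min after drug or saline (ip or oral). Percent change in riding time versus controls; ED50 is the dose giving a 50% decrease, by probit analysis.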

Mus musculus [10] = test: Docility effect in mice was tested when the compound was administered ip; type: functional; outline: as §4
Mus musculus [11] = test: Docility effect in mice was tested when the compound was administered perorally; type: functional; conditions: po
Outline: (§5)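 Oral dosing of male Royal Hart mice (20–25 g), scored by a modified Irwin behavioural screen. ED50 (mg/kg) estimated by probit analysis; at least 20 animals per drug.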

Mus musculus [12] = test: Compound was tested for tonic convulsions when administered intraperitoneally; type: functional; conditions: ip; outline: as §2
Mus musculus [13] = test: Righting reflex effect in mice was tested when the compound was administered intraperitoneally; type: functional; conditions: ip; outline: as §4
Mus musculus [14] = test: Righting reflex effect in mice was tested when the compound was administered perorally; type: functional; conditions: po; outline: as §3
Mus musculus [15] = test: Hypomotility effect in mice was tested when the compound was administered intraperitoneally; type: functional; conditions: ip; outline: as §4
Mus musculus [16] = test: Hypomotility effect in mice was tested when the compound was administered perorally; type: functional; conditions: po
Outline: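 Modified Irwin behavioral observation in male Royal Hart mice (20–25 g), observed for 2 h after dosing. ED50 (mg/kg) estimated by probit analysis per Miller and Tainter. At least 20 animals per drug.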

Mus musculus [17] = test: Prehensile effect in mice was tested when the compound was administered intraperitoneally; type: functional; conditions: ip; outline: as §4
Mus musculus [18] = test: Prehensile effect in mice was tested when the compound was administered perorally; type: functional; conditions: po; outline: as §5
[19] = Acute toxicity in mice after 2 hours when administered intraperitoneally; type: organism-based; conditions: mouse, in vivo, ip
Outline: (§6)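 Male Royal Hart mice (20–25 g) dosed intraperitoneally or orally; deaths scored at 2 h and 72 h. LD50 (mg/kg) estimated by probit analysis (Miller–Tainter), with at least 20 animals per drug.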

[20] = Acute toxicity in mice after 2 hours when administered perorally; type: organism-based; conditions: mouse, in vivo, po; outline: as §6
[21] = Acute toxicity in mice after 72 hours when administered intraperitoneally; type: organism-based; conditions: mouse, in vivo, ip; outline: as §6
[22] = Acute toxicity in mice after 72 hours when administered perorally; type: organism-based; conditions: mouse, in vivo, po; outline: as §6
Rattus norvegicus [23] = test: Hypomotility effect in rats was tested when the compound was administered perorally; type: functional; conditions: po
Outline: (§7)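 Modified Irwin behavioural observation in male Wistar rats (130–160 g). ED50 (mg/kg) obtained by probit analysis; minimum 20 animals per drug.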

Rattus norvegicus [24] = test: Ataxia effect in rats was tested when the compound was administered perorally; type: functional; conditions: po; outline: as §7
Rattus norvegicus [25] = test: Righting reflex effect in rats was tested when the compound was administered perorally; type: functional; conditions: po; outline: as §7
[26] = Acute toxicity in rats after 2 hours when administered perorally; type: organism-based; conditions: rat, in vivo, po
Outline: (§8)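 Male Wistar rats (130–160 g) dosed orally; lethality read at 2 h and 72 h. LD50 (mg/kg) derived by probit analysis (Miller–Tainter), using a minimum of 20 animals per drug.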

Mus musculus [27] = test: Compound was tested for tonic convulsions when administered perorally; type: functional; conditions: po; outline: as §2
[28] = Acute toxicity in rats after 72 hours when administered perorally; type: organism-based; conditions: rat, in vivo, po; outline: as §8

Question: With `CC1(C)OC(C)(C)c2nnc(-c3ccccc3)cc21.Cl` as the molecule, how does the ED50 (Mus musculus [1]) read?
Answer: 112 mg/kg

Question: With `CCCc1nc(-c2ccccn2)nnc1C` as the molecule, how does the ED50 (Mus musculus [2]) read?
Answer: Toxic

Question: Which ED50 (Mus musculus [1]) does the source give for `CC1(C)CSCC(C)(C)c2nc(-c3ccccc3)nnc21` here?
Answer: 31.3 mg/kg

Question: Which ED50 (Mus musculus [1]) does the source give for `Cc1cccc(-c2nnc3c([n+]2[O-])C(C)(C)OC3(C)C)c1` here?
Answer: 150 mg/kg

Question: With `Cc1nnc(-c2ccccn2)nc1C` as the molecule, how does the ED50 (Mus musculus [2]) read?
Answer: Toxic

Question: Which ED50 (Mus musculus [1]) does the source give for `CC1(C)OC(C)(C)c2nc(-c3cccc([N+](=O)[O-])c3)nnc21` here?
Answer: 68.8 mg/kg

Question: With `CCOC(=O)c1nnc(-c2ccccn2)nc1O` as the molecule, how does the ED50 (Mus musculus [2]) read?
Answer: Toxic

Question: With `Cc1ccccc1-n1c(C)nc2ccccc2c1=O` [METHAQUALONE] as the molecule, how does the ED50 (Mus musculus [3]) read?
Answer: 25 mg/kg

Question: What about the ED50 (Mus musculus [4]) of the same molecule?
Answer: 45 mg/kg

Question: And the ED50 (Mus musculus [5])?
Answer: 23 mg/kg

Question: What about the ED50 (Mus musculus [6]) of the same molecule?
Answer: 29 mg/kg

Question: And the ED50 (Mus musculus [7])?
Answer: 19 mg/kg

Question: What about the ED50 (Mus musculus [8]) of the same molecule?
Answer: 25 mg/kg

Question: And the ED50 (Mus musculus [9])?
Answer: 36 mg/kg

Question: And the ED50 (Mus musculus [10])?
Answer: 31 mg/kg

Question: And the ED50 (Mus musculus [11])?
Answer: 20 mg/kg

Question: What about the ED50 (Mus musculus [1]) of the same molecule?
Answer: 20 mg/kg

Question: What about the ED50 (Mus musculus [12]) of the same molecule?
Answer: 25 mg/kg

Question: And the ED50 (Mus musculus [13])?
Answer: 34 mg/kg

Question: And the ED50 (Mus musculus [14])?
Answer: 23 mg/kg

Question: And the ED50 (Mus musculus [15])?
Answer: 34 mg/kg

Question: And the ED50 (Mus musculus [16])?
Answer: 25 mg/kg

Question: And the ED50 (Mus musculus [17])?
Answer: 37 mg/kg

Question: And the ED50 (Mus musculus [18])?
Answer: 30 mg/kg

Question: What about the LD50 at 2 h [19] of the same molecule?
Answer: 565 mg/kg

Question: What about the LD50 at 2 h [20] of the same molecule?
Answer: > 400 mg/kg

Question: And the LD50 at 72 h [21]?
Answer: 470 mg/kg

Question: And the LD50 at 72 h [22]?
Answer: > 400 mg/kg

Question: What about the ED50 (Rattus norvegicus [23]) of the same molecule?
Answer: 44 mg/kg

Question: And the ED50 (Rattus norvegicus [24])?
Answer: 23 mg/kg

Question: And the ED50 (Rattus norvegicus [25])?
Answer: 52 mg/kg

Question: What about the LD50 at 2 h [26] of the same molecule?
Answer: > 800 mg/kg

Question: And the ED50 (Mus musculus [27])?
Answer: 39 mg/kg

Question: What about the LD50 at 72 h [28] of the same molecule?
Answer: 185 mg/kg

Question: Which ED50 (Mus musculus [1]) does the source give for `CC1(C)OC(C)(C)c2c1ncc(-c1ccccc1)[n+]2[O-].Cl` here?
Answer: 1000 mg/kg

Question: Which ED50 (Mus musculus [1]) does the source give for `CC1(C)OC(C)(C)c2nc(-c3ccccc3)nnc21` here?
Answer: 167 mg/kg

Question: Which ED50 (Mus musculus [1]) does the source give for `CC1(C)OC(C)(C)C(N=N)=C1O` here?
Answer: 133 mg/kg

Question: With `CC1(C)OC(C)(C)c2nc(-c3cnccn3)nnc21` as the molecule, how does the ED50 (Mus musculus [1]) read?
Answer: 100 mg/kg

Question: Which ED50 (Mus musculus [1]) does the source give for `Cc1ccc(-c2nnc3c([n+]2[O-])C(C)(C)OC3(C)C)cc1C` here?
Answer: 133 mg/kg

Question: With `CCCc1nnc(-c2ccccn2)nc1C` as the molecule, how does the ED50 (Mus musculus [2]) read?
Answer: Toxic

Question: With `CC1(C)OC(C)(C)c2nc(-c3ccncc3)nnc21` as the molecule, how does the ED50 (Mus musculus [1]) read?
Answer: 56.2 mg/kg

Question: Which ED50 (Mus musculus [1]) does the source give for `CC1(C)OC(C)(C)c2nc(-c3ccc(Cl)cn3)nnc21` here?
Answer: 66.7 mg/kg

Question: For `CC1(C)OC(C)(C)c2c1nnc(-c1ccccc1)[n+]2[O-]`, which ED50 (Mus musculus [1]) is on record?
Answer: 163 mg/kg

Question: With `CC1(C)OC(C)(C)c2nc(-c3cccc[n+]3[O-])nnc21` as the molecule, how does the ED50 (Mus musculus [1]) read?
Answer: 138 mg/kg

Question: For `CC1(C)OC(C)(C)c2c1nnc(-c1cccc(Cl)c1)[n+]2[O-]`, which ED50 (Mus musculus [1]) is on record?
Answer: 500 mg/kg
